Test results published in ChEMBL document CHEMBL4020814, “Synthesis, Binding Mode, and Antihyperglycemic Activity of Potent and Selective (5-Imidazol-2-yl-4-phenylpyrimidin-2-yl)[2-(2-pyridylamino)ethyl]amine Inhibitors of Glycogen Synthase Kinase 3” (J Med Chem, 2017).

Columns and labels:
[1] = Plasma concentration in diabetic db/db mouse at 30 mg/kg administered at 4.5 and 0.5 hrs prior to oral glucose challenge measured 20 mins post second dose
[2] = Inhibition of human GSK3 using biotin-CREB peptide substrate after 1 hr by scintillation counting method
[3] = Inhibition of GSK3 expressed in CHO-IR cells expressing human insulin receptor assessed as glycogen synthase activation after 30 mins by filter paper assay; type: cell-based, Cavia porcellus
Rattus norvegicus = test: Antidiabetic activity in diabetic ZDF fa/fa rat assessed as reduction in plasma glucose AUC at 8 mg/kg administered 4.5 and 0.5 hrs prior to oral glucose challenge by oral glucose tolerance test; type: functional; design: scale not given: the % may be the effect or the level left
Method in brief: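 Obese 10-week-old ZDF (fa/fa) rats, n = 8/group, fasted overnight, given 8 mg/kg orally at 4.5 and 0.5 h before oral glucose challenge. Efficacy is the percent reduction in plasma glucose AUC versus untreated animals. Formulations were 15% captisol, 1% CMC or water with pH adjusted.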

[4] = Oral bioavailability in diabetic ZDF fa/fa rat at 8 mg/kg administered 4.5 and 0.5 hrs prior to oral glucose challenge; type: ADME, organism-based; conditions: in vivo
[5] = Half life in diabetic ZDF fa/fa rat at 8 mg/kg administered 4.5 and 0.5 hrs prior to oral glucose challenge; type: ADME, organism-based; conditions: in vivo
[6] = biological target: Vascular endothelial growth factor receptor 2 (Homo sapiens, UniProt P35968)
[7] = Inhibition of human DNA-dependent protein kinase using PI as substrate after 1 hr by scintillation counting method
[8] = biological target: Glycogen synthase kinase-3 beta (Homo sapiens, UniProt P49841); test: Inhibition of human GSK3beta using biotin-CREB peptide substrate after 1 hr by scintillation counting method
[9] = biological target: Glycogen synthase kinase-3 alpha (Homo sapiens, UniProt P49840); test: Inhibition of human GSK3alpha using biotin-CREB peptide substrate after 1 hr by scintillation counting method
[10] = biological target: Fibroblast growth factor receptor 1 (Homo sapiens, UniProt P11362)
[11] = biological target: Vascular endothelial growth factor receptor 1 (Homo sapiens, UniProt P17948)
Insulin receptor = Insulin receptor (Homo sapiens, UniProt P06213); test: Inhibition of human insulin receptor tyrosine kinase after 1 hr by scintillation counting method
[12] = biological target: Mitogen-activated protein kinase 1 (Homo sapiens, UniProt P28482); test: Inhibition of human ERK2 using myelin basic protein substrate after 1 hr by scintillation counting method
[13] = biological target: Insulin-like growth factor 1 receptor (Homo sapiens, UniProt P08069)
[14] = biological target: T1, Serine/threonine-protein kinase Chk1 (Homo sapiens, UniProt O14757); test: Inhibition of human CHK1 using biotin-CDC25 peptide substrate after 1 hr by scintillation counting method
T1 sequence (O14757 whole entry): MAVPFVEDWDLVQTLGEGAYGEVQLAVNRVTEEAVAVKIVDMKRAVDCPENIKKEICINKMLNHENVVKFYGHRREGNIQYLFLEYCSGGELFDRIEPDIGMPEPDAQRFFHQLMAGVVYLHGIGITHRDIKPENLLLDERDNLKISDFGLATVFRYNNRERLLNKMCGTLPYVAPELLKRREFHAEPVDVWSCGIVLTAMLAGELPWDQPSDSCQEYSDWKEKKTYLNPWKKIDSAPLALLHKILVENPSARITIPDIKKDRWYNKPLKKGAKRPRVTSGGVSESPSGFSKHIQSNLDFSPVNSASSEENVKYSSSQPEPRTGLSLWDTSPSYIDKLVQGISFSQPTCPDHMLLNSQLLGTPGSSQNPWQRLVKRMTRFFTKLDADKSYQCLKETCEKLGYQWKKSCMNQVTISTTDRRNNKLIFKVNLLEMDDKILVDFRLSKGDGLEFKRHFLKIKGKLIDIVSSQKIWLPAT

[15] = biological target: Casein kinase I isoform epsilon (Homo sapiens, UniProt P49674); test: Inhibition of human CK1epsilon using biotin peptide substrate after 1 hr by scintillation counting method
[16] = biological target: Cyclin-dependent kinase 1 (Homo sapiens, UniProt P06493); test: Inhibition of human CDC2 using biotin histone H1 peptide substrate after 1 hr by scintillation counting method
[17] = Inhibition of GSK3 in Sprague-Dawley rat primary hepatocytes assessed as assessed as glycogen synthase activation after 30 mins
Angiopoietin-1 receptor = Angiopoietin-1 receptor (Homo sapiens, UniProt Q02763)
[18] = Inhibition of human phosphatidylinositol (PI) 3-kinase using PI as substrate after 1 hr by scintillation counting method
[19] = biological target: RAC-alpha serine/threonine-protein kinase (Homo sapiens, UniProt P31749); test: Inhibition of human AKT1/PKB using phospho-AKT peptide substrate after 1 hr by scintillation counting method
[20] = Stability in human liver microsomes assessed as half life; type: ADME, microsome
[21] = Stability in rat liver microsomes assessed as half life; type: ADME, microsome
[22] = Stability in dog liver microsomes assessed as half life; type: ADME, Canis lupus familiaris, microsome
[23] = biological target: T2, Protein kinase C zeta type (Homo sapiens, UniProt Q05513); test: Inhibition of human PKCzeta using biotin-PKC-86 peptide substrate after 30 mins in the presence of phosphatidylserine and diacylglycerol activators by scintillation counting
T2 sequence (Q05513 whole entry): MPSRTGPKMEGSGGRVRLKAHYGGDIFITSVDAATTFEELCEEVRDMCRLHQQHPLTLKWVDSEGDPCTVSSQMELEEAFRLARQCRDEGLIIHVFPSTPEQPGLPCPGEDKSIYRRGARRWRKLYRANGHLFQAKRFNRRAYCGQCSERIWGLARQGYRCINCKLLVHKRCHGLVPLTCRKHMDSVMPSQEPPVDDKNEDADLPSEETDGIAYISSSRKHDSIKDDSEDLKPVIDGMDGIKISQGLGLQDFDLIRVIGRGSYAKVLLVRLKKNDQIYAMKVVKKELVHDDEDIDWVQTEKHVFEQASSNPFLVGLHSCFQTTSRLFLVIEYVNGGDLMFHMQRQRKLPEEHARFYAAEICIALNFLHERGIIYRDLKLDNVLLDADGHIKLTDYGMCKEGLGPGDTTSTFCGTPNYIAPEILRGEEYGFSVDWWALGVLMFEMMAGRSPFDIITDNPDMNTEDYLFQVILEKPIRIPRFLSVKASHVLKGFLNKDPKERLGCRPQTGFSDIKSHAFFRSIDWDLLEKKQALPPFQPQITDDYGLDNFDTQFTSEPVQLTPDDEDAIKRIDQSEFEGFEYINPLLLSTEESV
Method in brief: (§1)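 Kinase buffer: 50 mmol/L Tris-HCl pH 7.5, 10 mmol/L MgCl2, 1 mmol/L EGTA, 1 mmol/L DTT, 25 mmol/L β-glycerophosphate, 1 mmol/L NaF, 0.01% BSA. It contained kinase, peptide substrate and activators. Compound was added in DMSO with 1 μmol/L final ATP. PKC-ζ, AMPK and pdk1 were commercial enzymes.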

[24] = biological target: T3, 3-phosphoinositide-dependent protein kinase 1 (Homo sapiens, UniProt O15530); test: Inhibition of human PDK1 using unactivated AKT substrate in presence of COPC, DOPS and PIP3 activators after 1 hr by scintillation counting method; method in brief: as §1
T3 sequence (O15530 whole entry): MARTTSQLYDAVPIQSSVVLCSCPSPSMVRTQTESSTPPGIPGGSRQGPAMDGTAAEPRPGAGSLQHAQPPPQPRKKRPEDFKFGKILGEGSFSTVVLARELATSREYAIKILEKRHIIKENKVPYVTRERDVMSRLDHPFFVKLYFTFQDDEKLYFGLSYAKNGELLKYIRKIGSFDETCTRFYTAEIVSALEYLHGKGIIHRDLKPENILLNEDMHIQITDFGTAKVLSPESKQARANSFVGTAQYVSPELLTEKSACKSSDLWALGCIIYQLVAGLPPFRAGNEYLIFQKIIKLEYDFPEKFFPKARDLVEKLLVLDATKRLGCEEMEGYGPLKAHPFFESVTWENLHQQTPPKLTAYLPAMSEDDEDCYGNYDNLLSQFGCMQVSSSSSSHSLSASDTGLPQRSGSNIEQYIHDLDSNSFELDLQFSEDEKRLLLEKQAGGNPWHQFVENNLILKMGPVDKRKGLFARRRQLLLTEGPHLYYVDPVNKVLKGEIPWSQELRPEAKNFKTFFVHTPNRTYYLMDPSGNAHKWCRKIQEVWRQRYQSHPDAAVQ

[25] = Inhibition of rat AMP kinase using SAMS peptide substrate in the presence of AMP after 1 hr by scintillation counting method; method in brief: as §1
Mus musculus = species on record: Mus musculus; test: Antidiabetic activity in diabetic db/db mouse assessed as time required for improved glucose disposal by oral glucose tolerance test; type: functional
Method in brief: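 db/db mice, 6–8 per group, fasted ~6 h (food removed 3 h before prebleed), dosed orally at −4.5 and −0.5 h relative to oral glucose (vehicle 10% captisol). Tail-snip blood glucose was read by glucometer or analyzer; plasma insulin was measured by ELISA.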

Sequence of Glycogen synthase kinase-3 beta (P49841 whole entry): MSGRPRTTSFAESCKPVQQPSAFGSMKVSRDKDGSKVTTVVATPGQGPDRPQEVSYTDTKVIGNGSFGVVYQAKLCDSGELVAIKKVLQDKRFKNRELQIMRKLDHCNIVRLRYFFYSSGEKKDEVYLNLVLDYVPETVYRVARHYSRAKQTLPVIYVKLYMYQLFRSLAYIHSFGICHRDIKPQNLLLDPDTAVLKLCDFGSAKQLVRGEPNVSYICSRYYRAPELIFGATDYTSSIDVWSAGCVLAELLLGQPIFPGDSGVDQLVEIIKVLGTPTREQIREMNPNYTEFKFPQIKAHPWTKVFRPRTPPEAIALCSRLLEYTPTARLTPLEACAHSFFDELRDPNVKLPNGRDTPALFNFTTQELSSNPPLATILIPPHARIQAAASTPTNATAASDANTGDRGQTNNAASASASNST
Sequence of Vascular endothelial growth factor receptor 1 (P17948 whole entry): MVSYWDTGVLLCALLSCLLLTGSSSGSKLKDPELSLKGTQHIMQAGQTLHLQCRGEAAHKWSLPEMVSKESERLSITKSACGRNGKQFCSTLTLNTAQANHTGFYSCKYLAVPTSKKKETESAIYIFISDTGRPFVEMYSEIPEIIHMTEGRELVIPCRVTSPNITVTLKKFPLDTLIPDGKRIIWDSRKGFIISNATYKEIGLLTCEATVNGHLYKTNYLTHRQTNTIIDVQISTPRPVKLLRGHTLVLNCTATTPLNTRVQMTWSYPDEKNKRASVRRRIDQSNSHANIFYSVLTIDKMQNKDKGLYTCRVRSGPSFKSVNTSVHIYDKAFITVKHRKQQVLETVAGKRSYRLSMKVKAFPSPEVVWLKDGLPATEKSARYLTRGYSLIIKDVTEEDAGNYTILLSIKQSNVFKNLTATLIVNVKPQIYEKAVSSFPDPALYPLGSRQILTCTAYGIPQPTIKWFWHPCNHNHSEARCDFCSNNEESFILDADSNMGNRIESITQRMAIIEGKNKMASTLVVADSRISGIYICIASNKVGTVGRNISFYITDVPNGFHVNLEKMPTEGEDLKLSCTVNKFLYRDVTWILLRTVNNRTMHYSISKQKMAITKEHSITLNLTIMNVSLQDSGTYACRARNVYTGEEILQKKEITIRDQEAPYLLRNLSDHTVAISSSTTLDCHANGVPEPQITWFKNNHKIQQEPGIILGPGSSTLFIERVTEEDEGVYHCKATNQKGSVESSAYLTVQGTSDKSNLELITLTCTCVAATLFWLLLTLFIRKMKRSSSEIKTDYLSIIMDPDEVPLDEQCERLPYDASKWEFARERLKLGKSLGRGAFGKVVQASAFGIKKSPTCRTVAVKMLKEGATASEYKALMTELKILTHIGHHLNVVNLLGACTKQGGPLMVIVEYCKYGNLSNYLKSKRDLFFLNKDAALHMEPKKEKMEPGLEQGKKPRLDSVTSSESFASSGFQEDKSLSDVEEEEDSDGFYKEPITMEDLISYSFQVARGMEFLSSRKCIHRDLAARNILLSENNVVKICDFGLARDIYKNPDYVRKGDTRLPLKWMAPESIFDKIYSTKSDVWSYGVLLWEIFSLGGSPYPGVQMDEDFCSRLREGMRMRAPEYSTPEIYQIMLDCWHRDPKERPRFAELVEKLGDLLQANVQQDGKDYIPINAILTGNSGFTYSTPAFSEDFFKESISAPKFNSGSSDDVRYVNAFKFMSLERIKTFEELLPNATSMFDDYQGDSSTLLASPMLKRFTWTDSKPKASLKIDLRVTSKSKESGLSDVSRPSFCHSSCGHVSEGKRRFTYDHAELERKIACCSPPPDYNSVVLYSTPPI
Sequence of Angiopoietin-1 receptor (Q02763 whole entry): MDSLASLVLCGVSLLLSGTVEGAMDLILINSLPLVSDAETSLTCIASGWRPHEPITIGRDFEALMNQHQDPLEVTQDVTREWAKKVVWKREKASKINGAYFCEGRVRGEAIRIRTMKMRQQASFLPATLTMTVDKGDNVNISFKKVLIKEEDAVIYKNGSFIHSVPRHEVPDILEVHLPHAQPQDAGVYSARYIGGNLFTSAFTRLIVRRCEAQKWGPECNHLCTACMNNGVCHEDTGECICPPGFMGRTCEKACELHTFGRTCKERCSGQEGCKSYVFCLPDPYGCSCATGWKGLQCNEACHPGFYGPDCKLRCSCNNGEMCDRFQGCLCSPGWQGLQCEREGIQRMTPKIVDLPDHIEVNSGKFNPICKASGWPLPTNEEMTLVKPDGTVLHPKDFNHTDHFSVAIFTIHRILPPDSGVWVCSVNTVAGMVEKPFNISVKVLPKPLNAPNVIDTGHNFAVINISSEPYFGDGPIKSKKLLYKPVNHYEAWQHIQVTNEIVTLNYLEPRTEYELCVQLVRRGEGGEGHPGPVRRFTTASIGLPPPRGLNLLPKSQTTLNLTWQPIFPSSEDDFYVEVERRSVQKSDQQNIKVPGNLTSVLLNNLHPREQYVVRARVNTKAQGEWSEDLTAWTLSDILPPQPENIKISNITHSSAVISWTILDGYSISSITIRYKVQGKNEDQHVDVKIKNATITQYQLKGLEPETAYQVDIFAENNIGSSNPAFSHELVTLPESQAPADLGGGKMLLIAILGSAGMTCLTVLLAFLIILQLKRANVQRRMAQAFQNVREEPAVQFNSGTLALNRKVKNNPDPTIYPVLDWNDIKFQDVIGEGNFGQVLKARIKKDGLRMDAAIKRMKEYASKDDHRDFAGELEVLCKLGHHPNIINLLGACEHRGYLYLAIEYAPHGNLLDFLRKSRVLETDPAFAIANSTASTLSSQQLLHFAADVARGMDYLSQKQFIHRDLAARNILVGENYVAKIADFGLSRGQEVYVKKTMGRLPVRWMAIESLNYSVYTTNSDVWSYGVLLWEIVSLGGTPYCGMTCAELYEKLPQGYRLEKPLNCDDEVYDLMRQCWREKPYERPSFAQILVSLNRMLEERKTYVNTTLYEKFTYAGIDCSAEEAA
Sequence of Glycogen synthase kinase-3 alpha (P49840 whole entry): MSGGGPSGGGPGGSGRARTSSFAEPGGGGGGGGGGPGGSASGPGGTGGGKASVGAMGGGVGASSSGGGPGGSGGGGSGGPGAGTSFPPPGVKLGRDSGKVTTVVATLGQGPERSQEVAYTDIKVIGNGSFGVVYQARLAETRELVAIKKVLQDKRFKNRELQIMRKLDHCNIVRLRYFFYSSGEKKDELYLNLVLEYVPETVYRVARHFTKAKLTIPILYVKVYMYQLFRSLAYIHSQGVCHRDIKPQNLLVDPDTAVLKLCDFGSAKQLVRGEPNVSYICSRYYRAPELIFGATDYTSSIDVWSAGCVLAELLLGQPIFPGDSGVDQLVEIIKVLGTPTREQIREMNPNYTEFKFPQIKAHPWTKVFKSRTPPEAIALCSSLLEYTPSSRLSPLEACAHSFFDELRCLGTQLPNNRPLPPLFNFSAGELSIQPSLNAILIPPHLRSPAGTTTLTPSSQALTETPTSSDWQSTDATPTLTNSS
Sequence of Cyclin-dependent kinase 1 (P06493 whole entry): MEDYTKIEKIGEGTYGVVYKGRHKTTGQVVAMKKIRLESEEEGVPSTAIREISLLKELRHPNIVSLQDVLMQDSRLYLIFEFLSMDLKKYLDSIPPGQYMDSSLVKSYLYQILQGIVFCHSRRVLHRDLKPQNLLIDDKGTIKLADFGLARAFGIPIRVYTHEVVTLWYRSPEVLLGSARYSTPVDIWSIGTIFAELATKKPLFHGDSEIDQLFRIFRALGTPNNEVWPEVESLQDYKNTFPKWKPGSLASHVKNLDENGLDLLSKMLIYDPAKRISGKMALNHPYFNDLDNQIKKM
Sequence of Vascular endothelial growth factor receptor 2 (P35968 whole entry): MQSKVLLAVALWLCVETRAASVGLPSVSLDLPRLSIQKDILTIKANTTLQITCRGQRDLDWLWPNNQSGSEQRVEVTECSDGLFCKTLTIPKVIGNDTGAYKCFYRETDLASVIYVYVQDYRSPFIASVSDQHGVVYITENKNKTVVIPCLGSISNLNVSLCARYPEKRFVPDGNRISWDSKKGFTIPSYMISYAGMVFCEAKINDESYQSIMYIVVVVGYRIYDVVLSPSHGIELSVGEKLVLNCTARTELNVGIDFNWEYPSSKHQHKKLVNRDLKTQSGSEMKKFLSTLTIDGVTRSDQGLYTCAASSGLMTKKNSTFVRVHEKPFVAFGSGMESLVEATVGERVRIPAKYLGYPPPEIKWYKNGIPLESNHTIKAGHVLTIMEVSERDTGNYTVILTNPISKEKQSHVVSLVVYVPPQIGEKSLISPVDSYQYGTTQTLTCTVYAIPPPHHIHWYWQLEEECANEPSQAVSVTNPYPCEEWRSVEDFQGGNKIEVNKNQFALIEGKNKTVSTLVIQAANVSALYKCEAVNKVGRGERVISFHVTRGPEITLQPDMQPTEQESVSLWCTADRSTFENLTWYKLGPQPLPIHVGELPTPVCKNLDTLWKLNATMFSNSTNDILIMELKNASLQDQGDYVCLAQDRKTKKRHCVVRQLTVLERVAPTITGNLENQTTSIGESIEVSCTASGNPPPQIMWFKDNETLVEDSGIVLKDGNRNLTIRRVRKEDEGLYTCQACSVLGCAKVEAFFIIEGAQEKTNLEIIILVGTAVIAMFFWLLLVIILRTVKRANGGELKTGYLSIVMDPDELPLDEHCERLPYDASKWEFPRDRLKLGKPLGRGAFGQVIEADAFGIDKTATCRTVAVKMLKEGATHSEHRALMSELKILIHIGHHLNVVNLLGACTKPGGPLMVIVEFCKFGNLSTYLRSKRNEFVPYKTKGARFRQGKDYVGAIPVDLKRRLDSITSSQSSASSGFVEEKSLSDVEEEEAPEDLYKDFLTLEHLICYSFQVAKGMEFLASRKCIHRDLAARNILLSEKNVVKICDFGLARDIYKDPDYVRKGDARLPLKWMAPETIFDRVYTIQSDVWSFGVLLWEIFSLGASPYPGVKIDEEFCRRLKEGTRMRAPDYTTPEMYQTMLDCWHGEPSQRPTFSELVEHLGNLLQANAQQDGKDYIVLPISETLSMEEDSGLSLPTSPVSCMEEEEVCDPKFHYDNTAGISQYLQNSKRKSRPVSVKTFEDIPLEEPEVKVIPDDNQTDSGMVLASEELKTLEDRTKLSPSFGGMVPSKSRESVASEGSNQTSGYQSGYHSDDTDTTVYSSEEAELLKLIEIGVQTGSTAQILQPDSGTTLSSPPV

Row | concentration at 20 min ([1]; plasma) [ng/mL] | IC50 [2] [nM] | EC50 [3] [nM] | half-life [21] [min] | half-life [22] [min] | Structure (SMILES) | further results
1 | 1000 | 10 | 290 |  |  | Nc1cnc(NCCNc2ccc([N+](=O)[O-])c(N)n2)nc1-c1ccc(Cl)cc1Cl | 
2 | 10000 | 2 | 120 |  |  | Cc1c[nH]c(-c2cnc(NCCNc3ccc([N+](=O)[O-])c(N)n3)nc2-c2ccc(Cl)cc2Cl)n1 | Activity (Rattus norvegicus): 24%; bioavailability [4]: 7%; half-life [5]: 58 min
3 | 13000 | 6 | 260 | > 30 | > 30 | Nc1nc(NCCNc2ncc(-c3ncc[nH]3)c(-c3ccc(Cl)cc3Br)n2)ccc1[N+](=O)[O-] | 
4 | 19000 | 1 | 260 | > 30 | > 30 | Nc1nc(NCCNc2ncc(-c3ncc[nH]3)c(-c3ccc(Cl)cc3Cl)n2)ccc1[N+](=O)[O-] | IC50 [6]: > 5000 nM; IC50 [7]: > 10000 nM; IC50 [8]: 0.6 nM; IC50 [9]: 27.1 nM; Activity (Rattus norvegicus): 29%; IC50 [23]: > 10000 nM; IC50 [24]: > 10000 nM; IC50 [10]: > 5000 nM; IC50 [11]: > 5000 nM; IC50 [12]: > 10000 nM; IC50 [13]: > 10000 nM; bioavailability [4]: 6%; IC50 [14]: > 10000 nM; IC50 [15]: > 10000 nM; IC50 [16]: > 10000 nM; IC50 [25]: > 10000 nM; IC50 (Angiopoietin-1 receptor): > 25000 nM; half-life [5]: 46 min; IC50 [18]: > 5000 nM; IC50 [19]: > 10000 nM
5 | 12000 | 7 | 150 |  |  | Nc1nc(NCCNc2ncc(CO)c(-c3ccc(Cl)cc3Cl)n2)ccc1[N+](=O)[O-] | 
6 |  | 12 | 730 | > 30 | > 30 | Nc1nc(NCCNc2ncc(-c3ncc[nH]3)c(-c3ccccc3Cl)n2)ccc1[N+](=O)[O-] | 
7 | 19000 | 8 | 290 |  |  | Cc1c[nH]c(-c2cnc(NCCNc3ccc([N+](=O)[O-])cn3)nc2-c2ccc(Cl)cc2Cl)n1 | 
8 |  | 9 | 5650 | > 30 | > 30 | Nc1nc(NCCNc2ncc(-c3ncc[nH]3)c(-c3ccc(F)cc3F)n2)ccc1[N+](=O)[O-] | 

More lines, now with the values behind:

Row | Structure (SMILES) | concentration at 20 min ([1]; plasma) [ng/mL] | IC50 [2] [nM] | EC50 [3] [nM] | half-life [21] [min] | half-life [22] [min] | further results
9 | Nc1nc(NCCNc2ncc(-n3ccnc3)c(-c3ccc(Cl)cc3Cl)n2)ccc1[N+](=O)[O-] |  | 1 | 80 |  |  | IC50 [6]: > 2000 nM; IC50 [7]: > 10000 nM; concentration at 20 min ([1]; in vivo): 7000 ng/mL; IC50 [8]: 0.6 nM; IC50 [9]: 7 nM; IC50 [10]: > 1000 nM; IC50 [11]: > 5000 nM; IC50 (Insulin receptor): > 2000 nM; IC50 [12]: > 10000 nM; IC50 [13]: > 2000 nM; IC50 [14]: > 10000 nM; IC50 [15]: > 5000 nM; IC50 [16]: 4000 nM; EC50 [17]: 100 nM; IC50 (Angiopoietin-1 receptor): > 5000 nM; IC50 [18]: > 5000 nM; IC50 [19]: > 5000 nM
10 | N#Cc1ccc(-c2nc(NCCNc3ccc([N+](=O)[O-])cn3)ncc2-c2ncc[nH]2)cc1 | 1000 | 19 | 5000 |  |  | 
11 | N#Cc1ccc(NCCNc2ncc(-c3ncc[nH]3)c(-c3ccc(Cl)cc3Cl)n2)nc1 | 29000 | 4 | 510 | > 30 | > 30 | half-life [20]: 33 min; Activity (Rattus norvegicus): 18%; bioavailability [4]: 21%; half-life [5]: 52 min
12 | N#Cc1ccc(-c2nc(NCCNc3ccc([N+](=O)[O-])cn3)ncc2-n2ccnc2)cc1 | 5000 | 11 | 1300 |  |  | 
13 | O=[N+]([O-])c1ccc(NCCNc2ncc(-c3ncc[nH]3)c(-c3ccc(Cl)cc3Cl)n2)nc1 | 97000 | 4 | 370 | > 30 | > 30 | Activity (Rattus norvegicus): 29%; bioavailability [4]: 33%; half-life [5]: 143 min
14 | Nc1nc(NCCNc2ncc(N3CCOCC3)c(-c3ccc(Cl)cc3Cl)n2)ccc1[N+](=O)[O-] | 1000 | 7 | 70 |  |  | 
15 | CN1CCN(c2cnc(NCCNc3ccc([N+](=O)[O-])c(N)n3)nc2-c2ccc(Cl)cc2Cl)CC1 | 3000 | 6 | 50 |  |  | 
16 | CN1CCN(c2cnc(NCCNc3ccc([N+](=O)[O-])c(N)n3)nc2-c2ccc(Cl)cc2Cl)C(=O)C1 | 4000 | 4 | 30 |  |  | 
17 | CN(C)C(=N)NC(=N)N [METFORMIN] |  |  |  |  |  | Time (Mus musculus): <=2 weeks
18 | N#Cc1ccc(NCCNc2ncc(-n3ccnc3)c(-c3ccc(Cl)cc3Cl)n2)nc1 | 13000 | 25 | 790 |  |  | 
19 | Cc1c(C)c2c(c(C)c1O)CCC(C)(COc1ccc(CC3SC(=O)NC3=O)cc1)O2 (centres undefined) [TROGLITAZONE] |  |  |  |  |  | Time (Mus musculus): <=2 weeks
